{"source": "ChEMBL document CHEMBL1649213", "about": "“The arabinosyltransferase EmbC is inhibited by ethambutol in Mycobacterium tuberculosis” (2009)", "key": {"[1]": {"tested_on": "T1, Probable arabinosyltransferase A (Mycobacterium smegmatis (strain ATCC 700084 / mc(2)155)), A0R612 [D280G]", "T1 sequence (whole entry)": "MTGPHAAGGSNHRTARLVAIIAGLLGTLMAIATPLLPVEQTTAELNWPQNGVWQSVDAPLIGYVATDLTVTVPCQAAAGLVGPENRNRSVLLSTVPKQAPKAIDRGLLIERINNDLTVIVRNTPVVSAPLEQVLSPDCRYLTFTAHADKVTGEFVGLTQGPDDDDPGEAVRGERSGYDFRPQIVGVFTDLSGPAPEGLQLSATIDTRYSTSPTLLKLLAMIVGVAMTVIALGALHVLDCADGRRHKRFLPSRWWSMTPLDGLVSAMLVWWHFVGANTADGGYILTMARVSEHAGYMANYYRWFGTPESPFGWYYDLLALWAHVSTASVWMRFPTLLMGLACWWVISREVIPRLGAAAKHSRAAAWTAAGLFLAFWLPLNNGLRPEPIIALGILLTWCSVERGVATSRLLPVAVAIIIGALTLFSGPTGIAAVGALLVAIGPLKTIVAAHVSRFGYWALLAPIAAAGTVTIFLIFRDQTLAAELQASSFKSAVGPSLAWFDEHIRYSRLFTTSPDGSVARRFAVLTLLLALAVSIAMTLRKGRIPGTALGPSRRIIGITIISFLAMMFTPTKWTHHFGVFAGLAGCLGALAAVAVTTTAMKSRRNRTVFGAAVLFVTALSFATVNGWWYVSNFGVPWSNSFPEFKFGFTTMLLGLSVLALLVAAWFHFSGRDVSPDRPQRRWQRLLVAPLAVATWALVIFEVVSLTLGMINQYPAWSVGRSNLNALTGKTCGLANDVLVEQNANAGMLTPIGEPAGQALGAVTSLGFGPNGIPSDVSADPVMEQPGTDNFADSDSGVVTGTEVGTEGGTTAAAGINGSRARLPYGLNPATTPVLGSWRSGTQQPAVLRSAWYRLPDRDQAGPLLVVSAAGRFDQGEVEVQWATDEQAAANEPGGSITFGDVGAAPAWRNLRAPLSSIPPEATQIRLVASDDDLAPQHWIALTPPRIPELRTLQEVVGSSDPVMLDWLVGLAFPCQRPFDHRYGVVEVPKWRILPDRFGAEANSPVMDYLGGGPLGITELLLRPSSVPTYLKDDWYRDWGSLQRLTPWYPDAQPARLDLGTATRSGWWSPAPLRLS", "assay": "Inhibition of Mycobacterium smegmatis EmbC D280G mutant assessed as effect on LAM production at 32ug/ml after 2 hrs by immunoblotting", "settings": "Mycolicibacterium smegmatis"}, "[2]": {"tested_on": "Mycolicibacterium smegmatis", "assay": "Antimicrobial activity against Mycobacterium smegmatis expressing EmbC M286V mutant gene after 48 hrs by agar proportion method", "type": "functional"}, "[3]": {"tested_on": "Mycolicibacterium smegmatis", "assay": "Antimicrobial activity against Mycobacterium smegmatis expressing EmbC M286L mutant gene after 48 hrs by agar proportion method", "type": "functional"}, "[4]": {"tested_on": "Mycolicibacterium smegmatis", "assay": "Antimicrobial activity against Mycobacterium smegmatis expressing EmbC M286I mutant gene after 48 hrs by agar proportion method", "type": "functional"}, "[5]": {"tested_on": "Mycobacterium tuberculosis", "assay": "Inhibition of Mycobacterium tuberculosis EmbC assessed as effect on LAM production at 1 ug/ml after 2 hrs by immunoblotting", "how_it_was_run": "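M. tuberculosis grown in 7H9 plus 10% OADC with hygromycin 100 µg/ml, kanamycin 20 µg/ml and EMB 0 to 128 µg/ml for 14 days. Cells extracted in phenol-water (1:1) at 80°C for 2 h, then chloroform added. Aqueous phase run on denaturing, nonreducing acrylamide gels with periodic acid-Schiff staining or CS-35 anti-LAM immunoblot.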"}, "[6]": {"tested_on": "Mycolicibacterium smegmatis", "assay": "Antimicrobial activity against Mycobacterium smegmatis expressing EmbC D280G mutant gene after 48 hrs by agar proportion method", "type": "functional"}, "[7]": {"tested_on": "Mycobacterium tuberculosis", "assay": "Antimicrobial activity against Mycobacterium tuberculosis embA gene after 48 hrs by agar proportion method", "type": "functional"}, "[8]": {"tested_on": "Mycolicibacterium smegmatis", "assay": "Antimicrobial activity against Mycobacterium smegmatis expressing EmbC M286V mutant gene at 32 ug/ml after 48 hrs", "type": "functional, organism-based"}, "[9]": {"tested_on": "Mycobacterium tuberculosis", "assay": "Antimicrobial activity against Mycobacterium tuberculosis expressing EmbC gene after 48 hrs", "type": "functional"}, "[10]": {"tested_on": "Mycolicibacterium smegmatis", "assay": "Antimicrobial activity against Mycobacterium smegmatis expressing EmbC D280G mutant gene at 32 ug/ml after 48 hrs", "type": "functional, organism-based"}, "[11]": {"tested_on": "Mycolicibacterium smegmatis", "assay": "Antimicrobial activity against Mycobacterium smegmatis expressing EmbC M286I mutant gene at 32 ug/ml", "type": "functional, organism-based"}, "[12]": {"tested_on": "Mycobacterium tuberculosis", "assay": "Antimicrobial activity against Mycobacterium tuberculosis expressing EmbC gene after 48 hrs by agar proportion method", "type": "functional"}, "[13]": {"tested_on": "Mycolicibacterium smegmatis", "assay": "Antimicrobial activity against Mycobacterium smegmatis expressing EmbC gene after 48 hrs by agar proportion method", "type": "functional, organism-based"}, "[14]": {"tested_on": "Mycolicibacterium smegmatis", "assay": "Antimicrobial activity against Mycobacterium smegmatis expressing EmbC M286L mutant gene at 32 ug/ml after 48 hrs", "type": "functional, organism-based"}}, "note": "Activity calls are given as the source filed them. The rule behind the calls is not given here."}
{"molecule": "CC[C@@H](CO)NCCN[C@@H](CC)CO", "note": "[ETHAMBUTOL]", "values": [{"measurement": "inhibition", "setting": "[1]", "value": "Active"}, {"measurement": "MIC", "setting": "[2]", "value": 32, "unit": "µg/mL"}, {"measurement": "MIC", "setting": "[3]", "value": 64, "unit": "µg/mL"}, {"measurement": "MIC", "setting": "[4]", "value": 32, "unit": "µg/mL"}, {"measurement": "inhibition", "setting": "[5]", "value": "Active"}, {"measurement": "MIC", "setting": "[6]", "value": 64, "unit": "µg/mL"}, {"measurement": "MIC", "setting": "[7]", "value": 3, "unit": "µg/mL"}, {"measurement": "Activity", "setting": "[8]", "value": "inactive"}, {"measurement": "MIC", "setting": "[9]", "value": 3, "unit": "µg/mL"}, {"measurement": "Activity", "setting": "[10]", "value": "inactive"}, {"measurement": "Activity", "setting": "[11]", "value": "inactive"}, {"measurement": "MIC90", "setting": "[12]", "value": 1, "unit": "µg/mL"}, {"measurement": "MIC", "setting": "[13]", "value": "inactive"}, {"measurement": "Activity", "setting": "[14]", "value": "inactive"}]}
